Results from different studies.
Compare with care: the assays were run in different laboratories.
Cell line: K562
Observed: cell growth or viability

Compound	technique	time	IC50
CN1CCC(NC2CCc3[nH]c4c(C(N)=O)ccc(-c5ccccc5Cl)c4c3C2)CC1 (stereo not shown)			0.0214 µM
FC(F)(F)c1ccc(-c2cc(CNc3cccc4cccnc34)on2)cc1	MTS	72 h	> 100 µM
O=C(NO)c1ccc(Cn2cnc3c(Nc4cccc([N+](=O)[O-])c4)ncnc32)cc1	MTT	72 h	10.4 µM
c1ccc(-c2cc(CNc3cccc4cccnc34)on2)cc1	MTS	72 h	> 100 µM
CC(C)[C@@H]1NC(=O)/C(=C/c2cnc[nH]2)NC1=O	MTT		> 15 µM
O=C(NO)c1ccc(Cn2cnc3c(Nc4ccc(Br)cc4F)ncnc32)cc1	MTT	72 h	5.18 µM
O=c1cc(OCc2cc(-c3ccc(Cl)cc3Cl)no2)c2ccccc2o1	MTS	72 h	> 100 µM
COc1ccc(Nc2ncnc3c2ncn3Cc2ccc(C(=O)Nc3ccccc3N)cc2)cc1	MTT	72 h	> 50 µM
COc1cccc2c1C(=O)c1c(O)c3c(c(O)c1C2=O)C[C@@](O)(C(=O)CO)C[C@@H]3O[C@H]1C[C@H](N)[C@H](O)[C@H](C)O1		96 h	0.13 µM
CC(C)[C@@H]1NC(=O)[C@H](Cc2c[nH]cn2)NC1=O	MTT		> 15 µM
